Source: ChEMBL document CHEMBL4364265, “Oridonin derivatives as potential anticancer drug candidates triggering apoptosis through mitochondrial pathway in the liver cancer cells” (Eur J Med Chem, 2019)
The source made the active and inactive calls. No cut-off for these calls is given here.

Legend:
A549 = test: Antiproliferative activity against human A549 cells incubated for 72 hrs by CCK8 cells; type: functional, cell-based; conditions: A549, 72 h
Method in brief: (§1)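 CCK-8 proliferation assay. 10,000 cells per well were preincubated 24 h at 37 °C with 5% CO2, then given compound dissolved in DMSO and incubated 72 h. CCK-8 was added for 4 h and absorbance read at 450 nm. IC50 was taken from dose-response curves as mean ± SEM of at least three independent experiments, with paclitaxel as positive control. HepG2 and L-O2 were grown in DMEM/10% FBS; A549 and RPMI-8226 in RPMI 1640/10% FBS.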

HepG2 [1] = test: Antiproliferative activity against human HepG2 cells incubated for 72 hrs by CCK8 cells; type: functional, cell-based; conditions: HepG2, 72 h; method in brief: as §1
RPMI-8226 = test: Antiproliferative activity against human RPMI8226 cells incubated for 72 hrs by CCK8 cells; type: functional, cell-based; conditions: RPMI-8226, 72 h; method in brief: as §1
[2] = Selectivity index, ratio of IC50 for human LO2 cells to IC50 for human PLC/PRF/5 cells
Method in brief: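 L-O2 and PLC/PRF/5 cells were grown in DMEM with 10% FBS at 37 °C and 5% CO₂. For CCK-8 proliferation, 10,000 cells per well were pre-incubated 24 h, then exposed to compound in DMSO for 72 h. CCK-8 was added for 4 h and A450 read. IC50 came from dose–response curves; SI is IC50(L-O2)/IC50(PLC/PRF/5).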

PLC-PRF-5 [3] = test: Antiproliferative activity against human PLC/PRF/5 cells incubated for 72 hrs by CCK8 cells; type: functional, cell-based; conditions: PLC-PRF-5, 72 h
PLC-PRF-5 [4] = test: Antitumour activity against human PLC/PRF/5 cells xenografted in nude mouse assessed as reduction in tumour weight at 10 mg/kg, iv administrated once every 3 days for 4 weeks relative to control; type: functional
Method in brief: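 PLC/PRF/5 xenograft. 2 × 10^7 cells in 0.2 mL saline were injected s.c. into the right forelimb of nude mice. At about 120 mm3, mice were randomized into 3 groups of 6 and dosed i.v. at 10 mg/kg once every three days for 4 weeks. Vehicle was 10% N-methylpyrrolidone/12% Tween-80/78% saline. Volume (a×b²/2) and body weight were recorded daily, and tumors were excised and weighed at the end.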

PLC-PRF-5 [5] = test: Inhibition of colony formation in human PLC/PRF/5 cells assessed as decrease in colony size at 0.1 to 1 uM incubated for 10 days by crystal violet staining based microscopic method
L02 = test: Cytotoxicity against human LO2 cells incubated for 72 hrs by CCK8 cells; type: cell-based; conditions: L02, 72 h; method in brief: as §1
HepG2 [6] = test: Inhibition of colony formation in human HepG2 cells at 0.1 to 1 uM incubated for 10 days by crystal violet staining based microscopic method; type: functional, cell-based
Method in brief: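 Five hundred cells plated per 30 mm dish and left 12 h. Medium with compound was added (0, 0.1, 0.5, 1 µM) or DMSO as negative control, and cells grew 10 days. Colonies were fixed in methanol 15 min, stained with 0.1% crystal violet 15 min, photographed and counted. Colony size was checked by microscope. Relative colony number is mean ± SD of ≥3 independent experiments.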

Row | Structure (SMILES) | IC50 (A549) | IC50 (HepG2 [1]) | IC50 (RPMI-8226) | Ratio IC50 [2] | IC50 (PLC-PRF-5 [3]) | Activity (PLC-PRF-5 [4]) | inhibition (PLC-PRF-5 [5]) | IC50 (L02) | inhibition (HepG2 [6])
1 | C=C1C(=O)[C@]23[C@H](O)[C@H]1CC[C@H]2[C@@]12CO[C@@]3(O)[C@@H](O)[C@@H]1C(C)(C)CC[C@@H]2OC(C)=O | 10.9 µM | 5.67 µM | 11 µM | – | – | – | – | – | –
2 | C=C1C(=O)[C@@]23C(=O)[C@@H](OC(C)=O)[C@@H]4C(C)(C)CC[C@H](OC(C)=O)[C@@]4(COC(C)=O)[C@@H]2CC[C@@H]1[C@H]3OC(C)=O | 10.5 µM | 5.4 µM | 13.9 µM | – | – | – | – | – | –
3 | C=C1C(=O)[C@]23[C@H](OC(=O)c4ccc(OCc5ccccc5)cc4F)[C@H]1CC[C@H]2[C@@]12CO[C@]3(O)[C@@H](O)[C@@H]1C(C)(C)CC[C@@H]2O | 14 µM | 16 µM | 17.5 µM | – | – | – | – | – | –
4 | C=C1C(=O)[C@]23[C@H](OC(=O)c4ccc(F)c(F)c4F)[C@H]1CC[C@H]2[C@@]12CO[C@]3(O)[C@@H](O)[C@@H]1C(C)(C)CC[C@@H]2O | 12.4 µM | 15.4 µM | 14.7 µM | – | – | – | – | – | –
5 | C=C1C(=O)[C@]23[C@H](OC(=O)c4ccc(F)c(NC(=O)c5ccc(OC)c(OCc6ccccc6)c5)c4)[C@H]1CC[C@H]2[C@@]12CO[C@]3(O)[C@@H](O)[C@@H]1C(C)(C)CC[C@@H]2O | 11 µM | 8.2 µM | 6.71 µM | – | – | – | – | – | –
6 | C=C1C(=O)[C@]23[C@H](O)[C@H]1CC[C@H]2[C@@]12CO[C@]3(O)[C@@H](O)[C@@H]1C(C)(C)CC[C@@H]2O [ORIDONIN] | 30.4 µM | 8.12 µM | 9.25 µM | 2.4 | 7.41 µM | inactive | Active | 17.5 µM | Active
7 | C=C1C(=O)[C@]23[C@H](OC(=O)/C=C/c4cc(OC)c(OC)c(OC)c4)[C@H]1CC[C@H]2[C@@]12CO[C@]3(O)[C@@H](O)[C@@H]1C(C)(C)CC[C@@H]2O | 8.8 µM | 5.98 µM | 5.98 µM | – | – | – | – | – | –
8 | C=C1C(=O)[C@]23[C@H](OC(=O)c4cccnc4Cl)[C@H]1CC[C@H]2[C@@]12CO[C@]3(O)[C@@H](O)[C@@H]1C(C)(C)CC[C@@H]2O | 31.1 µM | 27.5 µM | 15.8 µM | – | – | – | – | – | –
9 | C=C1C(=O)[C@]23[C@H](OC(=O)c4ccc(F)c(NC(=O)c5ccc(OC(F)(F)F)cc5)c4)[C@H]1CC[C@H]2[C@@]12CO[C@]3(O)[C@@H](O)[C@@H]1C(C)(C)CC[C@@H]2O | 20.9 µM | 6.54 µM | 10.5 µM | – | – | – | – | – | –
10 | C=C1C(=O)[C@]23[C@H](OC(=O)c4ccc(OC)c(OCCBr)c4)[C@H]1CC[C@H]2[C@@]12CO[C@]3(O)[C@@H](O)[C@@H]1C(C)(C)CC[C@@H]2O | 11.5 µM | 9.76 µM | 8.65 µM | – | – | – | – | – | –
11 | C=C1C(=O)[C@]23[C@H](OC(=O)c4ccc(C#N)cc4)[C@H]1CC[C@H]2[C@@]12CO[C@]3(O)[C@@H](O)[C@@H]1C(C)(C)CC[C@@H]2O | 17.4 µM | 36.6 µM | 35.2 µM | – | – | – | – | – | –
12 | C=C1C(=O)[C@]23[C@H](OC(=O)Cc4cc(OC)c(OC)c(OC)c4)[C@H]1CC[C@H]2[C@@]12CO[C@]3(O)[C@@H](O)[C@@H]1C(C)(C)CC[C@@H]2O | 37.5 µM | 8.79 µM | 10.9 µM | – | – | – | – | – | –
13 | C=C1C(=O)[C@@]23C(=O)[C@H]4OC[C@]5([C@@H](OC(C)=O)CCC(C)(C)[C@@H]45)[C@@H]2CC[C@@H]1[C@H]3O | – | 2.07 µM | – | – | – | – | – | – | –
14 | C=C1C(=O)[C@]23[C@H](OC(=O)c4cc(F)ccc4F)[C@H]1CC[C@H]2[C@@]12CO[C@]3(O)[C@@H](O)[C@@H]1C(C)(C)CC[C@@H]2O | 10.7 µM | 26 µM | 12.2 µM | – | – | – | – | – | –
15 | C=C1C(=O)[C@]23[C@H](OC(=O)[C@H](CC(C)C)NC(=O)OC(C)(C)C)[C@H]1CC[C@H]2[C@@]12CO[C@]3(O)[C@@H](O)[C@@H]1C(C)(C)CC[C@@H]2O | – | 0.98 µM | – | 2.4 | 2.67 µM | – | – | 6.3 µM | Active
16 | C=C1C(=O)[C@]23[C@H](OC(=O)CCCCC4CCSS4)[C@H]1CC[C@H]2[C@@]12CO[C@]3(O)[C@@H](O)[C@@H]1C(C)(C)CC[C@@H]2O (stereo partly drawn) | > 100 µM | 32.3 µM | > 100 µM | – | – | – | – | – | –
17 | C=C1C(=O)[C@]23[C@H](OC(=O)CCc4ccc(OC)cc4)[C@H]1CC[C@H]2[C@@]12CO[C@]3(O)[C@@H](O)[C@@H]1C(C)(C)CC[C@@H]2O | 14 µM | 8.99 µM | 9.42 µM | – | – | – | – | – | –
18 | C=C1C(=O)[C@]23[C@H](OC(=O)c4ccc(CCl)cc4)[C@H]1CC[C@H]2[C@@]12CO[C@]3(O)[C@@H](O)[C@@H]1C(C)(C)CC[C@@H]2O | 16.7 µM | 5.66 µM | 5.01 µM | – | – | – | – | – | –
19 | C=C1C(=O)[C@]23[C@H](OC(=O)c4ccc(F)c(NC(=O)Cc5ccc(OC)c(OC)c5)c4)[C@H]1CC[C@H]2[C@@]12CO[C@]3(O)[C@@H](O)[C@@H]1C(C)(C)CC[C@@H]2O | 17.2 µM | 3.76 µM | 19 µM | – | – | – | – | – | –
20 | C=C1C(=O)[C@]23[C@H](OC(=O)[C@@H]4OC(c5ccc(OC)cc5)N(C(=O)OC(C)(C)C)[C@H]4c4ccccc4)[C@H]1CC[C@H]2[C@@]12CO[C@]3(O)[C@@H](O)[C@@H]1C(C)(C)CC[C@@H]2O (stereo partly drawn) | 22.6 µM | 44.6 µM | 16.6 µM | – | – | – | – | – | –
21 | C=C1C(=O)[C@]23[C@H](OC(=O)CCc4cc(OC)c(OC)c(OC)c4)[C@H]1CC[C@H]2[C@@]12CO[C@]3(O)[C@@H](O)[C@@H]1C(C)(C)CC[C@@H]2O | 11 µM | 12.6 µM | 12.4 µM | – | – | – | – | – | –
22 | C=C1C(=O)[C@]23[C@H](OC(=O)/C=C/c4ccc(OC)c(OC)c4)[C@H]1CC[C@H]2[C@@]12CO[C@]3(O)[C@@H](O)[C@@H]1C(C)(C)CC[C@@H]2O | 24.9 µM | 1.98 µM | 5.77 µM | 1.8 | 1.03 µM | – | – | 1.85 µM | Active
23 | C=C1C(=O)[C@]23[C@H](OC(=O)CCc4ccc(OC)c(OC)c4)[C@H]1CC[C@H]2[C@@]12CO[C@]3(O)[C@@H](O)[C@@H]1C(C)(C)CC[C@@H]2O | 22.8 µM | 9.63 µM | 10.1 µM | – | – | – | – | – | –
24 | C=C1C(=O)[C@]23[C@H](O)[C@H]1CC[C@H]2[C@@]12CO[C@]3(O)[C@@H](OC(C)=O)[C@@H]1C(C)(C)CC[C@@H]2OC(C)=O | 10.5 µM | 12.3 µM | 13 µM | – | – | – | – | – | –
25 | C=C1C(=O)[C@]23[C@H](OC(=O)c4ccc(F)cc4)[C@H]1CC[C@H]2[C@@]12CO[C@]3(O)[C@@H](O)[C@@H]1C(C)(C)CC[C@@H]2O | 14.7 µM | 3.1 µM | 14.3 µM | – | – | – | – | – | –
26 | CC(=O)O[C@H]1C(=O)[C@@]2(C)[C@H]([C@H](OC(=O)c3ccccc3)[C@]3(O)C[C@H](OC(=O)[C@H](O)[C@@H](NC(=O)c4ccccc4)c4ccccc4)C(C)=C1C3(C)C)[C@]1(OC(C)=O)CO[C@@H]1C[C@@H]2O [PACLITAXEL] | 0.39 µM | 0.18 µM | 1.53 µM | – | – | – | – | – | –
